Results on 7 compounds are retold here after ChEMBL document CHEMBL4052587, “Talarazines A-E: Noncytotoxic Iron(III) Chelators from an Australian Mud Dauber Wasp-Associated Fungus, Talaromyces sp. (CMB-W045)” (J Nat Prod, 2017).

The structures appear in SMILES notation. Calls of active or inactive are those of the source. No cut-off for these calls is given here.

For the first assay, the system named is NCI-H460. Kind of assay: Cytotoxicity against human NCI-H460 cells assessed as reduction in cell viability up to 30 uM after 68 hrs by MTT assay. In kind it is functional, cell-based.
Turning to `CC(=O)N[C@@H](CCCN(O)C(=O)/C=C(\C)CCO)C(=O)OCC/C(C)=C/C(=O)N(O)CCC[C@@H]1NC(=O)[C@H](CCCN(O)C(=O)/C=C(\C)CCO)NC1=O`, the outcome was inactive.
Same read-out and setting: in the case of `C/C(=C\C(=O)N(O)CCC[C@@H]1NC(=O)[C@H](CCCN(O)C(=O)/C=C(\C)CCO)NC1=O)CCO` it was “inactive”; in that of `CC(=O)N[C@@H](CCCN(O)C(=O)/C=C(\C)CCO)C(=O)OCC/C(C)=C/C(=O)NCCC[C@@H]1NC(=O)[C@H](CCCNC(=O)/C=C(\C)CCO)NC1=O`, “inactive”.
Still for that read-out and setting: in the case of `C/C(=C\C(=O)NCCC[C@@H]1NC(=O)[C@H](CCCN(O)C(=O)/C=C(\C)CCO)NC1=O)CCO` it was “inactive”; in that of `C/C(=C\C(=O)NCCC[C@@H]1NC(=O)[C@H](CCCNC(=O)/C=C(\C)CCO)NC1=O)CCO`, “inactive”.
Still for that read-out and setting: in the case of `CC(=O)N[C@@H](CCCN(O)C(=O)/C=C(\C)CCO)C(=O)OCC/C(C)=C/C(=O)NCCC[C@@H]1NC(=O)[C@H](CCCN(O)C(=O)/C=C(\C)CCO)NC1=O` it was “inactive”; in that of `CC(=O)N[C@@H](CCCN(O)C(=O)/C=C(\C)CCO)C(=O)OCC/C(C)=C/C(=O)N(O)CCC[C@@H]1NC(=O)[C@H](CCCNC(=O)/C=C(\C)CCO)NC1=O`, “inactive”.

Another assay has as its system SW-620. Kind of assay: Cytotoxicity against human SW620 cells assessed as reduction in cell viability up to 30 uM after 68 hrs by MTT assay. It counts as functional, cell-based.
Turning to `CC(=O)N[C@@H](CCCN(O)C(=O)/C=C(\C)CCO)C(=O)OCC/C(C)=C/C(=O)N(O)CCC[C@@H]1NC(=O)[C@H](CCCN(O)C(=O)/C=C(\C)CCO)NC1=O`, the result was inactive.
Still for that read-out and setting: in the case of `C/C(=C\C(=O)N(O)CCC[C@@H]1NC(=O)[C@H](CCCN(O)C(=O)/C=C(\C)CCO)NC1=O)CCO` it was “inactive”; in that of `CC(=O)N[C@@H](CCCN(O)C(=O)/C=C(\C)CCO)C(=O)OCC/C(C)=C/C(=O)NCCC[C@@H]1NC(=O)[C@H](CCCNC(=O)/C=C(\C)CCO)NC1=O`, “inactive”.
Same read-out and setting: in the case of `C/C(=C\C(=O)NCCC[C@@H]1NC(=O)[C@H](CCCN(O)C(=O)/C=C(\C)CCO)NC1=O)CCO` it was “inactive”.
For `C/C(=C\C(=O)NCCC[C@@H]1NC(=O)[C@H](CCCNC(=O)/C=C(\C)CCO)NC1=O)CCO`, the outcome was inactive.
For the compound `CC(=O)N[C@@H](CCCN(O)C(=O)/C=C(\C)CCO)C(=O)OCC/C(C)=C/C(=O)NCCC[C@@H]1NC(=O)[C@H](CCCN(O)C(=O)/C=C(\C)CCO)NC1=O`, the outcome was inactive.
Still for that read-out and setting: the value for `CC(=O)N[C@@H](CCCN(O)C(=O)/C=C(\C)CCO)C(=O)OCC/C(C)=C/C(=O)N(O)CCC[C@@H]1NC(=O)[C@H](CCCNC(=O)/C=C(\C)CCO)NC1=O` was “inactive”.

System in the next assay: not listed separately
Kind of assay: Metal chelating activity of the compound assessed as fluorescence recovery of calcein-Fe3 complex formation up to 40 uM measured after overnight incubation by CAFe based fluorescence spectrophotometry. The method, boiled down:
(§1)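 Competition assay between the test chelator and a calcein–Fe(III) complex. Calcein is a fluorescent chelator with high Fe(III) affinity, and Fe(III) coordination quenches its fluorescence stoichiometrically. Relative Fe(III) affinity is inferred from the competing equilibrium, read as change in calcein fluorescence.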
On to `CC(=O)N[C@@H](CCCN(O)C(=O)/C=C(\C)CCO)C(=O)OCC/C(C)=C/C(=O)N(O)CCC[C@@H]1NC(=O)[C@H](CCCN(O)C(=O)/C=C(\C)CCO)NC1=O`, for which the outcome was Active.
On the same count and under the same terms, in the case of `C/C(=C\C(=O)N(O)CCC[C@@H]1NC(=O)[C@H](CCCN(O)C(=O)/C=C(\C)CCO)NC1=O)CCO` it was “Active”.

The next assay relates to Staphylococcus aureus. Kind of assay: Growth inhibition of Staphylococcus aureus ATCC 25923 after 24 by broth micro-dilution method. It counts as functional.
`CC(=O)N[C@@H](CCCN(O)C(=O)/C=C(\C)CCO)C(=O)OCC/C(C)=C/C(=O)N(O)CCC[C@@H]1NC(=O)[C@H](CCCN(O)C(=O)/C=C(\C)CCO)NC1=O`: the IC50 was over 30 µM.
The same measure, in the same setting: in the case of `C/C(=C\C(=O)N(O)CCC[C@@H]1NC(=O)[C@H](CCCN(O)C(=O)/C=C(\C)CCO)NC1=O)CCO` it was over 30 µM; in that of `CC(=O)N[C@@H](CCCN(O)C(=O)/C=C(\C)CCO)C(=O)OCC/C(C)=C/C(=O)NCCC[C@@H]1NC(=O)[C@H](CCCNC(=O)/C=C(\C)CCO)NC1=O`, over 30 µM; in that of `C/C(=C\C(=O)NCCC[C@@H]1NC(=O)[C@H](CCCN(O)C(=O)/C=C(\C)CCO)NC1=O)CCO`, over 30 µM.
`C/C(=C\C(=O)NCCC[C@@H]1NC(=O)[C@H](CCCNC(=O)/C=C(\C)CCO)NC1=O)CCO`: the IC50 was over 30 µM.
On the same count and under the same terms, in the case of `CC(=O)N[C@@H](CCCN(O)C(=O)/C=C(\C)CCO)C(=O)OCC/C(C)=C/C(=O)NCCC[C@@H]1NC(=O)[C@H](CCCN(O)C(=O)/C=C(\C)CCO)NC1=O` it was over 30 µM; in that of `CC(=O)N[C@@H](CCCN(O)C(=O)/C=C(\C)CCO)C(=O)OCC/C(C)=C/C(=O)N(O)CCC[C@@H]1NC(=O)[C@H](CCCNC(=O)/C=C(\C)CCO)NC1=O`, over 30 µM.

The subject of a further assay is Candida albicans. In words: Growth inhibition of Candida albicans ATCC 90028 after 48 by broth micro-dilution method. In kind it is functional.
Regarding `CC(=O)N[C@@H](CCCN(O)C(=O)/C=C(\C)CCO)C(=O)OCC/C(C)=C/C(=O)N(O)CCC[C@@H]1NC(=O)[C@H](CCCN(O)C(=O)/C=C(\C)CCO)NC1=O`, the IC50 is over 30 µM.
`C/C(=C\C(=O)N(O)CCC[C@@H]1NC(=O)[C@H](CCCN(O)C(=O)/C=C(\C)CCO)NC1=O)CCO`: the IC50 is over 30 µM.
With `CC(=O)N[C@@H](CCCN(O)C(=O)/C=C(\C)CCO)C(=O)OCC/C(C)=C/C(=O)NCCC[C@@H]1NC(=O)[C@H](CCCNC(=O)/C=C(\C)CCO)NC1=O`, the IC50 is over 30 µM.
`C/C(=C\C(=O)NCCC[C@@H]1NC(=O)[C@H](CCCN(O)C(=O)/C=C(\C)CCO)NC1=O)CCO` yielded an IC50 of over 30 µM.
On the same count and under the same terms, the value for `C/C(=C\C(=O)NCCC[C@@H]1NC(=O)[C@H](CCCNC(=O)/C=C(\C)CCO)NC1=O)CCO` was over 30 µM; that for `CC(=O)N[C@@H](CCCN(O)C(=O)/C=C(\C)CCO)C(=O)OCC/C(C)=C/C(=O)NCCC[C@@H]1NC(=O)[C@H](CCCN(O)C(=O)/C=C(\C)CCO)NC1=O` was over 30 µM.
On the same count and under the same terms, in the case of `CC(=O)N[C@@H](CCCN(O)C(=O)/C=C(\C)CCO)C(=O)OCC/C(C)=C/C(=O)N(O)CCC[C@@H]1NC(=O)[C@H](CCCNC(=O)/C=C(\C)CCO)NC1=O` it was over 30 µM.

System in a further assay: not listed separately
In words: Metal chelating activity of the compound assessed as fluorescence recovery of calcein-Fe3 complex formation up to 10 uM measured after overnight incubation by CAFe based fluorescence spectrophotometry. The method, boiled down: as §1
For the compound `CC(=O)N[C@@H](CCCN(O)C(=O)/C=C(\C)CCO)C(=O)OCC/C(C)=C/C(=O)N(O)CCC[C@@H]1NC(=O)[C@H](CCCN(O)C(=O)/C=C(\C)CCO)NC1=O`, the outcome was Active.
Still for that read-out and setting: in the case of `C/C(=C\C(=O)N(O)CCC[C@@H]1NC(=O)[C@H](CCCN(O)C(=O)/C=C(\C)CCO)NC1=O)CCO` it was “Active”.

A further assay has as its system Escherichia coli. In words: Growth inhibition of Escherichia coli ATCC 25922 after 24 by broth micro-dilution method. It counts as functional.
`CC(=O)N[C@@H](CCCN(O)C(=O)/C=C(\C)CCO)C(=O)OCC/C(C)=C/C(=O)N(O)CCC[C@@H]1NC(=O)[C@H](CCCN(O)C(=O)/C=C(\C)CCO)NC1=O`: the IC50 is over 30 µM.
The compound `C/C(=C\C(=O)N(O)CCC[C@@H]1NC(=O)[C@H](CCCN(O)C(=O)/C=C(\C)CCO)NC1=O)CCO` displayed an IC50 of over 30 µM.
Same read-out and setting: the value for `CC(=O)N[C@@H](CCCN(O)C(=O)/C=C(\C)CCO)C(=O)OCC/C(C)=C/C(=O)NCCC[C@@H]1NC(=O)[C@H](CCCNC(=O)/C=C(\C)CCO)NC1=O` was over 30 µM; that for `C/C(=C\C(=O)NCCC[C@@H]1NC(=O)[C@H](CCCN(O)C(=O)/C=C(\C)CCO)NC1=O)CCO` was over 30 µM.
On the same count and under the same terms, the value for `C/C(=C\C(=O)NCCC[C@@H]1NC(=O)[C@H](CCCNC(=O)/C=C(\C)CCO)NC1=O)CCO` was over 30 µM; that for `CC(=O)N[C@@H](CCCN(O)C(=O)/C=C(\C)CCO)C(=O)OCC/C(C)=C/C(=O)NCCC[C@@H]1NC(=O)[C@H](CCCN(O)C(=O)/C=C(\C)CCO)NC1=O` was over 30 µM; that for `CC(=O)N[C@@H](CCCN(O)C(=O)/C=C(\C)CCO)C(=O)OCC/C(C)=C/C(=O)N(O)CCC[C@@H]1NC(=O)[C@H](CCCNC(=O)/C=C(\C)CCO)NC1=O` was over 30 µM.

For the next assay, the system named is Pseudomonas aeruginosa. Kind of assay: Growth inhibition of Pseudomonas aeruginosa ATCC 27853 after 24 by broth micro-dilution method. In kind it is functional.
As to `CC(=O)N[C@@H](CCCN(O)C(=O)/C=C(\C)CCO)C(=O)OCC/C(C)=C/C(=O)N(O)CCC[C@@H]1NC(=O)[C@H](CCCN(O)C(=O)/C=C(\C)CCO)NC1=O`, the IC50 is over 30 µM.
Same read-out and setting: in the case of `C/C(=C\C(=O)N(O)CCC[C@@H]1NC(=O)[C@H](CCCN(O)C(=O)/C=C(\C)CCO)NC1=O)CCO` it was over 30 µM; in that of `CC(=O)N[C@@H](CCCN(O)C(=O)/C=C(\C)CCO)C(=O)OCC/C(C)=C/C(=O)NCCC[C@@H]1NC(=O)[C@H](CCCNC(=O)/C=C(\C)CCO)NC1=O`, over 30 µM; in that of `C/C(=C\C(=O)NCCC[C@@H]1NC(=O)[C@H](CCCN(O)C(=O)/C=C(\C)CCO)NC1=O)CCO`, over 30 µM.
For the compound `C/C(=C\C(=O)NCCC[C@@H]1NC(=O)[C@H](CCCNC(=O)/C=C(\C)CCO)NC1=O)CCO`, the IC50 was over 30 µM.
Same read-out and setting: in the case of `CC(=O)N[C@@H](CCCN(O)C(=O)/C=C(\C)CCO)C(=O)OCC/C(C)=C/C(=O)NCCC[C@@H]1NC(=O)[C@H](CCCN(O)C(=O)/C=C(\C)CCO)NC1=O` it was over 30 µM; in that of `CC(=O)N[C@@H](CCCN(O)C(=O)/C=C(\C)CCO)C(=O)OCC/C(C)=C/C(=O)N(O)CCC[C@@H]1NC(=O)[C@H](CCCNC(=O)/C=C(\C)CCO)NC1=O`, over 30 µM.

The next assay deals with KB 3-1. Kind of assay: Cytotoxicity against human KB-3-1 cells assessed as reduction in cell viability up to 30 uM after 68 hrs by MTT assay. It counts as functional, cell-based.
`CC(=O)N[C@@H](CCCN(O)C(=O)/C=C(\C)CCO)C(=O)OCC/C(C)=C/C(=O)N(O)CCC[C@@H]1NC(=O)[C@H](CCCN(O)C(=O)/C=C(\C)CCO)NC1=O`: the outcome was inactive.
Same read-out and setting: the value for `C/C(=C\C(=O)N(O)CCC[C@@H]1NC(=O)[C@H](CCCN(O)C(=O)/C=C(\C)CCO)NC1=O)CCO` was “inactive”; that for `CC(=O)N[C@@H](CCCN(O)C(=O)/C=C(\C)CCO)C(=O)OCC/C(C)=C/C(=O)NCCC[C@@H]1NC(=O)[C@H](CCCNC(=O)/C=C(\C)CCO)NC1=O` was “inactive”.
Still for that read-out and setting: in the case of `C/C(=C\C(=O)NCCC[C@@H]1NC(=O)[C@H](CCCN(O)C(=O)/C=C(\C)CCO)NC1=O)CCO` it was “inactive”; in that of `C/C(=C\C(=O)NCCC[C@@H]1NC(=O)[C@H](CCCNC(=O)/C=C(\C)CCO)NC1=O)CCO`, “inactive”; in that of `CC(=O)N[C@@H](CCCN(O)C(=O)/C=C(\C)CCO)C(=O)OCC/C(C)=C/C(=O)NCCC[C@@H]1NC(=O)[C@H](CCCN(O)C(=O)/C=C(\C)CCO)NC1=O`, “inactive”.
On the same count and under the same terms, the value for `CC(=O)N[C@@H](CCCN(O)C(=O)/C=C(\C)CCO)C(=O)OCC/C(C)=C/C(=O)N(O)CCC[C@@H]1NC(=O)[C@H](CCCNC(=O)/C=C(\C)CCO)NC1=O` was “inactive”.
